Data published in ChEMBL document CHEMBL1132577, “Conformational preferences in a benzodiazepine series of potent nonpeptide fibrinogen receptor antagonists” (J Med Chem, 1999).

Legend:
[1] = biological target: Integrin alpha-IIb/beta-3 (Homo sapiens, UniProt P05106+P08514); experiment: Fibrinogen receptor binding affinity was determined by assaying for inhibition of [3H]1 binding to purified Fibrinogen Receptor isolated from human platelets and reconstituted in liposomes
Method in brief: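 Competition binding of the tritiated ligand [³H]-1 to the fibrinogen receptor glycoprotein complex GPIIb/IIIa, purified from human platelets and reconstituted into liposomes. The read-out is inhibition of radioligand binding.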

Homo sapiens = species on record: Homo sapiens; experiment: Inhibition of ADP-induced platelet aggregation in human platelet-rich plasma.; type: functional, organism-based

Integrin alpha-IIb/beta-3, sequence (P05106 27-788 limits assumed): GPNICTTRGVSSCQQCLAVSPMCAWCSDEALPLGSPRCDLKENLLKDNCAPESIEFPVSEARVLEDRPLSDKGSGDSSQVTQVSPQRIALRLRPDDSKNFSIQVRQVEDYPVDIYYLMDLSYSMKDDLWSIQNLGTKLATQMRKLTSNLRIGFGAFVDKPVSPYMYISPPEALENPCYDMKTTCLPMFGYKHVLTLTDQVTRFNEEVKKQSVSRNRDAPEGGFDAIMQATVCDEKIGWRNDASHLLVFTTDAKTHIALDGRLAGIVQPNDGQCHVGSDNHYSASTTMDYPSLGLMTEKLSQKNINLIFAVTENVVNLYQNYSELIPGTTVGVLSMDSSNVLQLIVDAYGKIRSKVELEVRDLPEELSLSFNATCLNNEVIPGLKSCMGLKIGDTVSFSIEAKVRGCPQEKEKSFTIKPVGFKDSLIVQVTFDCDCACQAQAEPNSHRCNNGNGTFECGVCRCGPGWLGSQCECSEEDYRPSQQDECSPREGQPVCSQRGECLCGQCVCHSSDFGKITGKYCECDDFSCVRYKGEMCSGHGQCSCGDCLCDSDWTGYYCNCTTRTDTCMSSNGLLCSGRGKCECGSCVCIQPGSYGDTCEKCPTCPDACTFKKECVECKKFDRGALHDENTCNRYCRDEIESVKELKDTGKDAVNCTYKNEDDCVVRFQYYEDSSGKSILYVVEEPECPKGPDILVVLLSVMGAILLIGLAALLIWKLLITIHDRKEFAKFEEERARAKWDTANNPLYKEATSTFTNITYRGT
Integrin alpha-IIb/beta-3, sequence (P08514 32-887 limits assumed): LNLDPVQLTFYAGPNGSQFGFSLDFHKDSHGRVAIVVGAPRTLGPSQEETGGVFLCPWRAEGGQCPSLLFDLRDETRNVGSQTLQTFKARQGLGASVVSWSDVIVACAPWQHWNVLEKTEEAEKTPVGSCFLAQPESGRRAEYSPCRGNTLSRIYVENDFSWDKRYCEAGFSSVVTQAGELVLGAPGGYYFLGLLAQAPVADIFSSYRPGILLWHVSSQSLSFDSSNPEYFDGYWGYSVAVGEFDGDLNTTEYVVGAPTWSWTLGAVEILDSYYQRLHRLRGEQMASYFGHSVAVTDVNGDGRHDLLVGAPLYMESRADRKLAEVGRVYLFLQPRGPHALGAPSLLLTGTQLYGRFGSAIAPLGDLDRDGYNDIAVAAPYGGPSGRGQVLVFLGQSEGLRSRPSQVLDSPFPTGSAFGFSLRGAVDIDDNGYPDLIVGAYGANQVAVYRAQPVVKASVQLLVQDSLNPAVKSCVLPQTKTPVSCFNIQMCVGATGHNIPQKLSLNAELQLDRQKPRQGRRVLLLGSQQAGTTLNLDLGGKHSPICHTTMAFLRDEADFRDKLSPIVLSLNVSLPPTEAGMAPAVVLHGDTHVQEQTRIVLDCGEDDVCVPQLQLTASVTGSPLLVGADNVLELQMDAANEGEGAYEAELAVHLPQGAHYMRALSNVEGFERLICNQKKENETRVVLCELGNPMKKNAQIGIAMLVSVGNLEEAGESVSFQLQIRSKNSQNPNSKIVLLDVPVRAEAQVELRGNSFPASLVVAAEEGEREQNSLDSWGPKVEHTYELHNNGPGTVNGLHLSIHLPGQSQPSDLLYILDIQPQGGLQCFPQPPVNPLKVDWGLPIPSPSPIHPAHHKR
Integrin alpha-IIb/beta-3, sequence (P08514 891-1039 limits assumed): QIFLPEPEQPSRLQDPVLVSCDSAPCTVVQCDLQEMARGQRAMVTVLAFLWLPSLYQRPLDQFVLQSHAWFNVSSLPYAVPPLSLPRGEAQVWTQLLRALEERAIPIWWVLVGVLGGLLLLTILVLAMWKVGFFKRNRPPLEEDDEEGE

SMILES | Ki [1] [nM] | IC50 (Homo sapiens) [nM]
O=C(O)CC1Nc2cc(C(=O)NCCC3CCNCC3)ccc2CN(CCc2ccccc2)C1=O (configuration not stated) | 4.7 | 510
O=C(O)CC1Nc2cc(/C=C\CCC3CCNCC3)ccc2CN(CCc2ccccc2)C1=O (configuration not stated) | 750 | 7400
N=C(N)c1ccc(NC(=O)c2ccc3c(c2)N[C@@H](CC(=O)O)C(=O)N(CCc2ccccc2)C3)cc1 | 2 | 34
N=C(N)c1ccc(C(=O)Nc2ccc3c(c2)NC(CC(=O)O)CN(CCc2ccccc2)C3=O)cc1 (configuration not stated) | – | > 200000
CN(C(=O)c1ccc2c(c1)CN(CCC(=O)O)C(=O)CC2)c1ccc(C(=N)N)cc1 | 22500 | > 200000
N=C(N)c1ccc(NC(=O)c2ccc3c(c2)NC(CC(=O)O)CN(CCc2ccccc2)C3)cc1 (configuration not stated) | 540 | 3000
N=C(N)c1ccc(C(=O)Nc2ccc3c(c2)CN(CC(=O)O)C(=O)NC3)cc1 | – | 23000
N=C(N)c1ccc(NC(=O)c2ccc3c(c2)N[C@H](CC(=O)O)C(=O)N(CCc2ccccc2)C3)cc1 | 500 | 2200
N=C(N)c1ccc(C(=O)Nc2ccc3c(c2)NC(CC(=O)O)C(=O)N(CCc2ccccc2)C3)cc1 (configuration not stated) | 2 | 130
N=C(N)c1ccc(NC(=O)c2cccc(NC(CC(=O)O)C(=O)O)c2)cc1 (configuration not stated) | – | 4700
O=C(O)CC1Nc2cc(/C=C/CCC3CCNCC3)ccc2CN(CCc2ccccc2)C1=O (configuration not stated) | 19 | 175
N=C(N)c1ccc(C(=O)Nc2ccc3c(c2)CN(CC(=O)O)C(=O)CN3)cc1 | 1200 | 3100
O=C(O)CC1Nc2cc(CCCCC3CCNCC3)ccc2CN(CCc2ccccc2)C1=O (configuration not stated) | 80 | 930
CN(CCC1CCNCC1)C(=O)c1ccc2c(c1)NC(CC(=O)O)C(=O)N(CCc1ccccc1)C2 (configuration not stated) | 1.9 | 15
N=C(N)c1ccc(C(=O)Nc2ccc3c(c2)CN(CCC(=O)O)C(=O)CN3)cc1 | 290 | 2100
N=C(N)c1ccc(NC(=O)c2ccc3c(c2)NC(CC(=O)O)CCC3)cc1 (configuration not stated) | – | 3900
CN(C(=O)c1ccc2c(c1)CN(CC(=O)O)C(=O)CC2)c1ccc(C(=N)N)cc1 | > 50000 | > 200000
N=C(N)c1ccc(NC(=O)c2ccc3c(c2)NC(CC(=O)O)CN(CCc2ccccc2)C3=O)cc1 (configuration not stated) | 800 | 8300
